# Laboratory results taken from ChEMBL document CHEMBL1158767, “Cytotoxic steroidal saponins from the rhizomes of Asparagus oligoclonos” (J Nat Prod, 2005).
# Assays:
# Type in all cases: functional, cell-based
# SK-MEL-2 = experiment: Cytotoxicity against human SK-MEL-2 cells by SRB assay
# In short: (§1)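 Standard sulforhodamine B assay on a panel of human tumour lines: A549 lung carcinoma, SK-OV-3 ovarian adenocarcinoma (from malignant ascites), SK-MEL-2 malignant melanoma (skin metastasis, thigh), XF-498 central nervous system tumour, and HCT 15 colon adenocarcinoma. Testing was done by an external pharmacology group.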
# XF498 = experiment: Cytotoxicity against human XF498 cells by SRB assay; in short: as §1
# HCT-15 = experiment: Cytotoxicity against human HCT15 cells by SRB assay; in short: as §1
# A549 = experiment: Cytotoxicity against human A549 cells by SRB assay
# SK-OV-3 = experiment: Cytotoxicity against human SKOV3 cells by SRB assay; in short: as §1
SMILES,IC50 (SK-MEL-2) [µg/mL],IC50 (XF498) [µg/mL],IC50 (HCT-15) [µg/mL],IC50 (A549) [µg/mL],IC50 (SK-OV-3) [µg/mL]
C[C@H]1CC[C@@]2(OC1)O[C@H]1C[C@H]3[C@@H]4CC[C@@H]5C[C@@H](O[C@@H]6O[C@H](CO)[C@@H](O)[C@H](O)[C@H]6O[C@@H]6O[C@@H](CO)[C@H](O)[C@H](O)[C@H]6O)CC[C@]5(C)[C@H]4CC[C@]3(C)[C@@]1(O)[C@@H]2C (relative stereo) [ASPAOLIGONIN A],2.53,2.84,2.59,2.25,2.66
C[C@H]1CC[C@@]2(OC1)O[C@H]1C[C@H]3[C@@H]4CC[C@@H]5C[C@@H](O[C@@H]6O[C@H](CO)[C@@H](O[C@@H]7O[C@@H](C)[C@H](O)[C@@H](O)[C@H]7O)[C@H](O)[C@H]6O[C@@H]6OC[C@@H](O)[C@H](O)[C@H]6O)CC[C@]5(C)[C@H]4CC[C@]3(C)[C@@]1(O)[C@@H]2C (relative stereo) [ASPAOLIGONIN B],2.59,2.51,2.57,2.55,2.73
C[C@H]1CC[C@@]2(OC1)O[C@H]1C[C@H]3[C@@H]4CC[C@@H]5C[C@@H](O[C@@H]6O[C@H](CO)[C@@H](O)[C@H](O)[C@H]6O[C@@H]6O[C@@H](CO)[C@H](O)[C@H](O)[C@H]6O)CC[C@]5(C)[C@H]4CC[C@]3(C)[C@H]1[C@@H]2C (relative stereo) [ASPARANIN A],2.41,2.56,2.47,2.05,2.43
COc1cccc2c1C(=O)c1c(O)c3c(c(O)c1C2=O)C[C@@](O)(C(=O)CO)C[C@@H]3O[C@H]1C[C@H](N)[C@H](O)[C@H](C)O1 [DOXORUBICIN],0.03,0.12,0.08,,0.18
